# The source made the active and inactive calls. The rule behind the calls is not given here.
# Tested on: HT-1080
# Assay: Antiproliferative activity against human HT1080 cells after 48 hrs by SRB assay
# Assay type: functional, cell-based
# Conditions: HT-1080, 48 h
# Summary of the method: (§1)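 Cells grown in DMEM with 5% FBS at 37 C; seeded per well at 2.5 x 10^3 (HT-1080), 4.0 x 10^3 (HT-29), 3.0 x 10^3 (M21) or 2.5 x 10^3 (MCF7). Drugs from 40 mM DMSO stock, serial dilutions, final 100 µM to 78 nM, DMSO <0.5%.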
row,Structure (SMILES),IC50 [µM]
1,O=C(NCCCCl)Nc1ccc(S(=O)(=O)Oc2ccccc2I)cc1,2.8
2,O=C(CCCl)Nc1ccc(S(=O)(=O)Oc2ccccc2I)cc1,4.2
3,CCC(=O)Nc1ccc(S(=O)(=O)Oc2ccccc2I)cc1,7.2
4,CCCCCNC(=O)Nc1ccc(S(=O)(=O)Oc2ccccc2I)cc1,6.9
5,O=C(Nc1ccc(S(=O)(=O)Oc2ccccc2I)cc1)NC1CC1,1.3
6,CCCCCNC(=O)Nc1ccc(S(=O)(=O)Oc2ccccc2C(C)C)cc1,4.7
7,CCCNC(=O)Nc1ccc(S(=O)(=O)Oc2ccccc2C(C)C)cc1,0.68

# Tested on: HT-29
# Assay: Antiproliferative activity against human HT-29 cells after 48 hrs by SRB assay
# Assay type: functional, cell-based
# Conditions: HT-29, 48 h
# Summary of the method: as §1
row,Structure (SMILES),IC50 [µM]
1,O=C(NCCCCl)Nc1ccc(S(=O)(=O)Oc2ccccc2I)cc1,9.6
2,O=C(CCCl)Nc1ccc(S(=O)(=O)Oc2ccccc2I)cc1,14
3,CCC(=O)Nc1ccc(S(=O)(=O)Oc2ccccc2I)cc1,11
4,CCCCCNC(=O)Nc1ccc(S(=O)(=O)Oc2ccccc2I)cc1,6.6
5,O=C(Nc1ccc(S(=O)(=O)Oc2ccccc2I)cc1)NC1CC1,14
6,CCCCCNC(=O)Nc1ccc(S(=O)(=O)Oc2ccccc2C(C)C)cc1,4.9
7,CCCNC(=O)Nc1ccc(S(=O)(=O)Oc2ccccc2C(C)C)cc1,6.3

# Tested on: M21
# Assay: Antiproliferative activity against human M21 cells after 48 hrs by SRB assay
# Assay type: functional, cell-based
# Conditions: M21, 48 h
# Summary of the method: as §1
row,Structure (SMILES),IC50 [µM]
1,O=C(NCCCCl)Nc1ccc(S(=O)(=O)Oc2ccccc2I)cc1,4.6
2,O=C(CCCl)Nc1ccc(S(=O)(=O)Oc2ccccc2I)cc1,12
3,CCC(=O)Nc1ccc(S(=O)(=O)Oc2ccccc2I)cc1,11
4,CCCCCNC(=O)Nc1ccc(S(=O)(=O)Oc2ccccc2I)cc1,5.9
5,O=C(Nc1ccc(S(=O)(=O)Oc2ccccc2I)cc1)NC1CC1,11
6,CCCCCNC(=O)Nc1ccc(S(=O)(=O)Oc2ccccc2C(C)C)cc1,4.6
7,CCCNC(=O)Nc1ccc(S(=O)(=O)Oc2ccccc2C(C)C)cc1,5.1

# Tested on: MCF7
# Assay: Antiproliferative activity against human MCF7 cells after 48 hrs by SRB assay
# Assay type: functional, cell-based
# Conditions: MCF7, 48 h
# Summary of the method: as §1
row,Structure (SMILES),IC50 [µM]
1,O=C(NCCCCl)Nc1ccc(S(=O)(=O)Oc2ccccc2I)cc1,7.6
2,O=C(CCCl)Nc1ccc(S(=O)(=O)Oc2ccccc2I)cc1,8.9
3,CCC(=O)Nc1ccc(S(=O)(=O)Oc2ccccc2I)cc1,8.1
4,CCCCCNC(=O)Nc1ccc(S(=O)(=O)Oc2ccccc2I)cc1,5.4
5,O=C(Nc1ccc(S(=O)(=O)Oc2ccccc2I)cc1)NC1CC1,7.4
6,CCCCCNC(=O)Nc1ccc(S(=O)(=O)Oc2ccccc2C(C)C)cc1,4
7,CCCNC(=O)Nc1ccc(S(=O)(=O)Oc2ccccc2C(C)C)cc1,2.7

# Tested on: M21
# Assay: Cell cycle arrest in human M21 cells assessed as accumulation at sub-G1 phase at 2 times IC50 after 24 hrs by DAPI staining based flow cytometry relative to control
# Assay type: functional
# Conditions: not given
# Summary of the method: (§2)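 Flow cytometry in M21 cells seeded in six-well plates, allowed 24 h, then exposed 24 h to drug (2- or 5-fold IC50); DMSO 0.5% control. Trypsinized, PBS-washed, fixed in ice-cold EtOH, stained with 2 mg/mL DAPI in PBS; sub-G1, G0/G1, S and G2/M fractions measured on LSR II cytometer.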
row,Structure (SMILES),Activity [%]
1,O=C(CCCl)Nc1ccc(S(=O)(=O)Oc2ccccc2I)cc1,0.2
2,CCC(=O)Nc1ccc(S(=O)(=O)Oc2ccccc2I)cc1,0.2

# Tested on: M21
# Assay: Cell cycle arrest in human M21 cells assessed as accumulation at G0/G1 phase at 2 times IC50 after 24 hrs by DAPI staining based flow cytometry relative to control
# Assay type: functional
# Conditions: not given
# Summary of the method: as §2
row,Structure (SMILES),Activity [%]
1,O=C(CCCl)Nc1ccc(S(=O)(=O)Oc2ccccc2I)cc1,27.5
2,CCC(=O)Nc1ccc(S(=O)(=O)Oc2ccccc2I)cc1,60.4

# Tested on: M21
# Assay: Cell cycle arrest in human M21 cells assessed as accumulation at S phase at 2 times IC50 after 24 hrs by DAPI staining based flow cytometry relative to control
# Assay type: functional
# Conditions: not given
# Summary of the method: as §2
row,Structure (SMILES),Activity [%]
1,O=C(CCCl)Nc1ccc(S(=O)(=O)Oc2ccccc2I)cc1,34.9
2,CCC(=O)Nc1ccc(S(=O)(=O)Oc2ccccc2I)cc1,28

# Tested on: M21
# Assay: Cell cycle arrest in human M21 cells assessed as accumulation at G2/M phase at 2 times IC50 after 24 hrs by DAPI staining based flow cytometry relative to control
# Assay type: functional
# Conditions: not given
# Summary of the method: as §2
row,Structure (SMILES),Activity [%]
1,O=C(CCCl)Nc1ccc(S(=O)(=O)Oc2ccccc2I)cc1,37.4
2,CCC(=O)Nc1ccc(S(=O)(=O)Oc2ccccc2I)cc1,11.4

# Tested on: M21
# Assay: Induction of DNA damage in human M21 cells assessed as increase in gammaH2Ax level at 5 times IC50 after 24 hrs by immunofluorescence based epifluorescence microscopy
# Assay type: functional, cell-based
# Conditions: not given
# Summary of the method: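 M21 cells (1 x 10^5) on fibronectin-coated (5 µg/mL, 1 h, 37 C) cover slides, 24 h attachment, then drug for 24 h; DMSO 0.25% in medium as control. Fixed with 3.7% formaldehyde, permeabilized with 0.1% saponin/3% BSA, mouse anti-H2AX pS139 (1:8000), DAPI nuclear stain; γH2AX foci imaged by epifluorescence microscopy.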
row,Structure (SMILES),Activity
1,O=C(NCCCCl)Nc1ccc(S(=O)(=O)Oc2ccccc2I)cc1,Active

# Tested on: not listed separately
# Assay: Alkylating activity at DNA (unknown origin) after 90 mins by colorimetric NBP assay
# Assay type: functional
# Conditions: not given
# Summary of the method: (§3)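 NBP alkylation kinetics (Bardos colorimetric method): 400 nmol drug in 1 mL ethanol mixed with 1 mL NBP (10% v/v in 95% ethanol), 1 mL 50 mM acetate buffer pH 4.3 and 1 mL ethanol, kept on ice, then heated at 80 C in shaking water bath; stopped on ice 5 min after 0, 30, 60, 90 min. Rate constant from linear regression of absorbance curve; chlorambucil as positive control.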
row,Structure (SMILES),K [×10⁻³ /s]
1,O=C(NCCCl)Nc1ccc(S(=O)(=O)Oc2ccccc2I)cc1,0.071
2,O=C(NCCCCl)Nc1ccc(S(=O)(=O)Oc2ccccc2I)cc1,0.12
3,O=C(CCCl)Nc1ccc(S(=O)(=O)Oc2ccccc2I)cc1,0.063
4,CCC(=O)Nc1ccc(S(=O)(=O)Oc2ccccc2I)cc1,0.49
5,CCCNC(=O)Nc1ccc(S(=O)(=O)Oc2ccccc2C(C)C)cc1,0.027

# Tested on: not listed separately
# Assay: Alkylating activity at DNA (unknown origin) after 90 mins by colorimetric NBP assay relative to chlorambucil
# Assay type: functional
# Conditions: not given
# Summary of the method: as §3
row,Structure (SMILES),fold change (FC)
1,O=C(NCCCl)Nc1ccc(S(=O)(=O)Oc2ccccc2I)cc1,75
2,O=C(NCCCCl)Nc1ccc(S(=O)(=O)Oc2ccccc2I)cc1,44
3,O=C(CCCl)Nc1ccc(S(=O)(=O)Oc2ccccc2I)cc1,84
4,CCC(=O)Nc1ccc(S(=O)(=O)Oc2ccccc2I)cc1,11
5,CCCNC(=O)Nc1ccc(S(=O)(=O)Oc2ccccc2C(C)C)cc1,200

# Tested on: M21
# Assay: Cell cycle arrest in human M21 cells assessed as accumulation at S phase at 2 times IC50 after 24 hrs by DAPI staining based flow cytometry relative to control
# Conditions: not given
row,Structure (SMILES),Activity [%]
1,O=C(NCCCl)Nc1ccc(S(=O)(=O)Oc2ccccc2I)cc1,30.9
2,O=C(NCCCCl)Nc1ccc(S(=O)(=O)Oc2ccccc2I)cc1,32
3,CCCCCNC(=O)Nc1ccc(S(=O)(=O)Oc2ccccc2I)cc1,14.7
4,O=C(Nc1ccc(S(=O)(=O)Oc2ccccc2I)cc1)NC1CC1,26.9
5,CCCCCNC(=O)Nc1ccc(S(=O)(=O)Oc2ccccc2C(C)C)cc1,12.2
6,CCCNC(=O)Nc1ccc(S(=O)(=O)Oc2ccccc2C(C)C)cc1,25.1

# Tested on: M21
# Assay: Cell cycle arrest in human M21 cells assessed as accumulation at G2/M phase at 2 times IC50 after 24 hrs by DAPI staining based flow cytometry relative to control
# Conditions: not given
row,Structure (SMILES),Activity [%]
1,O=C(NCCCl)Nc1ccc(S(=O)(=O)Oc2ccccc2I)cc1,12.2
2,O=C(NCCCCl)Nc1ccc(S(=O)(=O)Oc2ccccc2I)cc1,13.5
3,CCCCCNC(=O)Nc1ccc(S(=O)(=O)Oc2ccccc2I)cc1,23
4,O=C(Nc1ccc(S(=O)(=O)Oc2ccccc2I)cc1)NC1CC1,11.5
5,CCCCCNC(=O)Nc1ccc(S(=O)(=O)Oc2ccccc2C(C)C)cc1,26.9
6,CCCNC(=O)Nc1ccc(S(=O)(=O)Oc2ccccc2C(C)C)cc1,10

# Tested on: M21
# Assay: Cell cycle arrest in human M21 cells assessed as accumulation at G0/G1 phase at 2 times IC50 after 24 hrs by DAPI staining based flow cytometry relative to control
# Conditions: not given
row,Structure (SMILES),Activity [%]
1,O=C(NCCCl)Nc1ccc(S(=O)(=O)Oc2ccccc2I)cc1,56.8
2,O=C(NCCCCl)Nc1ccc(S(=O)(=O)Oc2ccccc2I)cc1,54.4
3,CCCCCNC(=O)Nc1ccc(S(=O)(=O)Oc2ccccc2I)cc1,62.2
4,O=C(Nc1ccc(S(=O)(=O)Oc2ccccc2I)cc1)NC1CC1,61.5
5,CCCCCNC(=O)Nc1ccc(S(=O)(=O)Oc2ccccc2C(C)C)cc1,60.6
6,CCCNC(=O)Nc1ccc(S(=O)(=O)Oc2ccccc2C(C)C)cc1,64.6

# Tested on: M21
# Assay: Cell cycle arrest in human M21 cells assessed as accumulation at sub-G1 phase at 2 times IC50 after 24 hrs by DAPI staining based flow cytometry relative to control
# Conditions: not given
row,Structure (SMILES),Activity [%]
1,O=C(NCCCl)Nc1ccc(S(=O)(=O)Oc2ccccc2I)cc1,0.1
2,O=C(NCCCCl)Nc1ccc(S(=O)(=O)Oc2ccccc2I)cc1,0.1
3,CCCCCNC(=O)Nc1ccc(S(=O)(=O)Oc2ccccc2I)cc1,0.1
4,O=C(Nc1ccc(S(=O)(=O)Oc2ccccc2I)cc1)NC1CC1,0.1
5,CCCCCNC(=O)Nc1ccc(S(=O)(=O)Oc2ccccc2C(C)C)cc1,0.3
6,CCCNC(=O)Nc1ccc(S(=O)(=O)Oc2ccccc2C(C)C)cc1,0.3

# Tested on: M21
# Assay: Induction of DNA damage in human M21 cells assessed as increase in gammaH2Ax level at 5 times IC50 after 24 hrs by immunofluorescence based epifluorescence microscopy
# Conditions: not given
row,Structure (SMILES),Activity
1,O=C(CCCl)Nc1ccc(S(=O)(=O)Oc2ccccc2I)cc1,Active
2,CCC(=O)Nc1ccc(S(=O)(=O)Oc2ccccc2I)cc1,Active
